Measurements from ChEMBL document CHEMBL4513216, “Probing the Open Global Health Chemical Diversity Library for Multistage-Active Starting Points for Next-Generation Antimalarials” (ACS Infect Dis, 2020).

Assay: Toxicity liver stage against HepG2, at 10uM
Format: cell-based
Set-up: test concentration 10 uM, cell line HepG2-A16-CD81EGFP
Conditions: human, HepG2-A16-CD81EGFP cells; read-out: INHIBITION
Procedure, shortened: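 Uninfected HepG2-A16-CD81EGFP cells, 3 × 10^3 per well, 1536-well, plated on prespotted compound at 10 μM final, parasite-free screening media added to match infected plates; puromycin 10 μM positive, DMSO 0.5% negative; run in parallel with 48 h PbLuc assay at 37 °C, 5% CO2; viability by CellTiter-Glo luminescence, normalized to controls.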

Row | Structure (SMILES) | cytotoxicity at 10 µM [%]
1 | CC(CN1CCOCC1)OC(=O)c1ccccc1Cl (stereo not drawn) | -4.52
2 | CN(Cc1ccccc1C(F)(F)F)C(C(N)=O)c1ccccc1 (stereo not drawn) | 13.2
3 | CNC(=O)c1cc(C)n(-c2ccccc2)n1 | -0.142
4 | CCc1c(C)nc2n(c1=O)CC(C(=O)NCc1cccs1)CS2 (stereo not drawn) | 15.2
5 | Cc1ccc(S(=O)(=O)N2CCC(S(C)(=O)=O)CC2)cc1C | 2.59
6 | Cc1nc(N2CCOCC2)nc(C)c1NC(=O)Cc1ccc(Cl)cc1 | -4
7 | COCCn1c2c(ccc1=O)CC(N)CC2 (stereo not drawn) | 9.77
8 | CN1CCCC2(C1)CN(C(=O)C1CCCCC1)CCO2 (stereo not drawn) | 0.994
9 | Cc1cccc(CN2CCc3nnc(CN(C)C)n3CC2)n1 | -1.54
10 | N#Cc1cccc(N2CCCC3(CN(C(=O)NC4CC4)CCO3)C2)c1 (stereo not drawn) | 12.1
11 | CC(C)C(=O)N1CCC12CCCN(C(=O)c1ccccc1)C2 (stereo not drawn) | 6.8
12 | COCC(=O)N1CCn2c(Cn3cncn3)cnc2C1C (stereo not drawn) | 0.53
13 | Cc1nnc([C@H]2C[C@@H]3CCN(Cc4cc(C)on4)C[C@H]3O2)[nH]1 | -5.03
14 | Cc1noc([C@H]2COC[C@H]3CN(C(=O)Cc4cccs4)C[C@H]32)n1 | 3.3
15 | COCCN1CC[C@H]2OCC[C@@H](C(=O)Nc3cccnc3)[C@@H]2C1 | 4.81
16 | CC(C)NC(=O)CC1(Cn2cnnn2)CCCCC1 | 9.54
17 | CNc1nc2c(s1)C(c1cc(Cl)ccc1F)CC(=O)N2 (stereo not drawn) | 10.3
18 | CN(C)CC1CSCCCN1C(=O)c1ccc(C(C)(C)C)cc1 (stereo not drawn) | 6.25
19 | Cc1c(S(=O)(=O)NCC(C)Cn2cc(Cl)cn2)cnn1C (stereo not drawn) | 0.446
20 | Cc1ccc(C)c(NC(=O)c2n[nH]c(-n3cnnc3)n2)c1 | 3.43
21 | Cn1cc(CN2CCC(c3ncc(Cl)cc3S(C)(=O)=O)CC2)cn1 | -0.83
22 | Clc1ccc(OCCc2cc(C3CCN(c4ncccn4)C3)n[nH]2)cc1 (stereo not drawn) | 7.45
23 | CN1CCCC(c2cccc(-c3cccc(F)c3)n2)C1 (stereo not drawn) | -2.4

Row | Structure (SMILES) | cytotoxicity at 10 µM [%]
24 | COCCC(=O)N1CCCC(c2n[nH]cc2C)C1 (stereo not drawn) | -1.75
25 | O=C1CN(Cc2ccc3ccccc3n2)CCN1C1CCCC1 | -3.45
26 | CS(=O)(=O)Cc1cccc(CNS(=O)(=O)c2ccc(F)c(F)c2)c1 | 1.33
27 | Cc1nnc(CNC(C)c2cc(C)c(F)c(C)c2)s1 (stereo not drawn) | -3.7
28 | CCN(CC)C(=O)CCNC(=O)c1c[nH]c2ccc(OC)cc12 | 1.86
29 | O=C(CC1COCCN1C(=O)c1cscn1)c1ccccc1 (stereo not drawn) | 6.24
30 | Cc1cc(CC(=O)NCC(O)COc2ccc(F)c(F)c2)no1 (stereo not drawn) | -5.03
31 | CC(NC(=O)NCCCn1cccn1)c1ccncc1 (stereo not drawn) | 15.3
32 | Cc1cccc(CN2CCC(NCC3CNc4cc(C)nn4C3)CC2)c1 (stereo not drawn) | 7.36
33 | CCc1cc(NCc2cccnc2N2CCCCC2)n2ncnc2n1 | 10.5
34 | NC(=O)C1CCN(CCc2ccc(NCc3ccsc3)cc2)CC1 | 0.867
35 | Cc1noc(C)c1CN(C)Cn1nccc1-c1cccnc1 | -0.532
36 | Cc1cnn(CC2CC2)c1NC(=O)c1cccnc1O | 6.62
37 | COCCN(CCOC)c1ncccc1Cl | 3.94
38 | CC(c1nnc(-c2ccccc2)o1)N1CCc2cncnc2C1 (stereo not drawn) | 8.59
39 | CC(C)n1cnnc1C1CCCN(S(=O)(=O)c2c[nH]cn2)C1 (stereo not drawn) | -6.6
40 | CCc1nn(C)c2[nH]nc(NC(=O)c3cccnc3NC(C)C)c12 | 3.07
41 | COc1ccc(CC2CCCN2CCCC#N)cc1 (stereo not drawn) | -54.7
42 | O=C(CSCc1ccccn1)N(Cc1ccsc1)C1CC1 | -9.8
43 | CC(O)CNC(=O)NCCCN1CCN(c2ncccn2)CC1 (stereo not drawn) | -48.8
44 | CCC(C)(NCC(=O)N(c1ccccc1)C(C)C)c1nc(C)cs1 (stereo not drawn) | 10.9
45 | CC(C)c1cc(C(=O)N2CCN(Cc3ccsc3)CC2)n[nH]1 | 0.0711
46 | CN(Cc1cnccn1)C(=O)c1ccnc(OC2CCC2)c1 | 0.0711

Row | Structure (SMILES) | cytotoxicity at 10 µM [%]
47 | O=C(O)C1(n2cccn2)CCN(Cc2nc(-c3ccccc3)no2)CC1 | 6.74
48 | Cc1ccc(C2(O)CCN(Cc3nnc(-c4cccnc4)o3)CC2)nc1 | -7.77
49 | COCCN1CC2(CCCN(C(=O)NCc3ccccc3)C2)CCC1=O (stereo not drawn) | -9.31
50 | CCN1CC(C(=O)N2CCN(CCn3cccc3)CC2)CC1=O (stereo not drawn) | -3.64
51 | CCNc1ncc(C(=O)N(C)Cc2nc3cc(Cl)ccc3[nH]2)cn1 | -44.3
52 | Cc1csc2c(=O)n(C(C)Cc3cccnc3)cnc12 (stereo not drawn) | 9.98
53 | COc1cccc2c1OCC(C(=O)NCc1nc3c(s1)CCCC3)C2 (stereo not drawn) | -43.3
54 | C[C@@H](N)C(=O)N1CCC(c2[nH]ncc2-c2ccccc2)CC1 | -3.81
55 | CCOCCn1c(=O)n(Cc2ccc(F)cc2)c2ncc(C(=O)O)cc21 | 0.902
56 | CC(C)c1cc(NC(CCO)c2ccccc2)n2nccc2n1 (stereo not drawn) | -45.4
57 | CCN1CCc2[nH]cnc2C12CCN(C(=O)CCCn1cncn1)CC2 | -19.2
58 | O=C(Cc1cccc(O)c1)N1CCCC(OCc2cccnc2)C1 (stereo not drawn) | 1.5
59 | CCC(C(=O)NCc1ccncc1)N(c1cccc(C)c1)S(C)(=O)=O (stereo not drawn) | -5.88
60 | CC(C)C(=O)NCCNc1nccc(-c2cc(C(=O)O)ccn2)n1 | -24
61 | CCn1cnnc1CNC(=O)N1CCN(c2ccc(OC)cc2)CC1 | -1.62
62 | CCn1cnnc1CNC(=O)N1CCN(c2ccccc2O)CC1 | -1.47
63 | Cc1noc(C)c1CN(Cc1cccs1)C1CCS(=O)(=O)C1 (stereo not drawn) | -0.375
64 | Cc1oc(-c2cccs2)nc1C(=O)N1CCCC1Cn1cccn1 (stereo not drawn) | -7.22
65 | CCCc1n[nH]c(C2CN(C(=O)c3cncnc3C)CCO2)n1 (stereo not drawn) | -12.9
66 | CC(C)c1nn(C)c(N(C)C)c1CNCCC(=O)NC1CCCCC1 | -2.89
67 | CC1CN(C)CCN1CC(=O)NCCOc1ccc(Cl)cc1 (stereo not drawn) | -8.69
68 | Cc1ccc(C(=O)NS(=O)(=O)c2ccccc2Cl)c(=O)[nH]1 | -8.81
69 | Cn1ccc(C(=O)N2CCN(c3ccccn3)CC2)cc1=O | -9.43

Row | Structure (SMILES) | cytotoxicity at 10 µM [%]
70 | O=C(CCOc1ccccc1F)N1CCCC(n2cncn2)C1 (stereo not drawn) | -1.22
71 | Cc1ccccc1OCCCC(=O)N1CCCC(n2cncn2)C1 (stereo not drawn) | -4.36
72 | O=C(c1cccnc1N1CCOCC1)N1CCCC(n2cncn2)C1 (stereo not drawn) | -3.37
73 | CC(=O)c1ccc(OCC(=O)NS(=O)(=O)c2cccnc2)cc1 | -18
74 | N#Cc1cn(C2CC2)c(=O)n(CC(O)c2ccc(F)cc2)c1=O (stereo not drawn) | 2.37
75 | O=C(Nc1cn[nH]c1)c1ccncc1 | -6.01
76 | CN(Cc1ccncc1)C(=O)NC1CCCN(c2ncccn2)C1 (stereo not drawn) | -14
77 | Cn1cnnc1C1CCN(C(=O)c2cc3c(s2)CCCC3)CC1 | -19
78 | O=C(c1cnc2c(cnn2C2CCCC2)c1)N1CCCSCC1 | -9.3
79 | CCc1nccn1CC1CCCN1S(=O)(=O)Cc1ccccc1 (stereo not drawn) | -13.4
80 | Cc1cnc(CN2CCCC(c3cc(C)[nH]n3)C2)cn1 (stereo not drawn) | 0.802
81 | Cc1cc(OCC(=O)N2CCCC(c3noc(C(C)C)n3)C2)no1 (stereo not drawn) | -4.56
82 | CC(C)(C)n1ncc2c1CCCC2NCc1cccc2c1OCCO2 (stereo not drawn) | -2.69
83 | COc1ccc(N(C)Cc2nc3c(cnn3C)c(=O)[nH]2)cc1OC | -10.7
84 | Cc1cnn(CC2CCCCN2C(=O)Cc2cccc(F)c2)c1 (stereo not drawn) | -10.7
85 | CCNc1cc2c(nn1)CCN(C(=O)c1cc(C)n(C3CC3)c1C)C2 | -0.282
86 | Cc1ccc(-c2nc(CN3CCCC(C(=O)N(C)C)C3)cs2)o1 (stereo not drawn) | -14
87 | O=C(c1ccnc(-n2ccnc2)c1)N1CCCC(n2cccn2)C1 (stereo not drawn) | 1.21
88 | COCCNC(=O)CN1CCCC1c1c(C)nn(C)c1Cl (stereo not drawn) | -0.185
89 | c1ncn(CC2CN(CCCOc3ccc4c(c3)OCO4)CCO2)n1 (stereo not drawn) | -1.85
90 | Cc1ccc(N2CCCC(NCc3sccc3C)C2)nn1 (stereo not drawn) | -3.8
91 | CCc1nccn1C1CCCN(C(=O)c2cccc3c2OCO3)C1 (stereo not drawn) | -8.87
92 | O=C(NCCNc1ncccn1)C1CC(=O)N(CC2CC2)C1 (stereo not drawn) | -14

Row | Structure (SMILES) | cytotoxicity at 10 µM [%]
93 | Cc1cnc(C(=O)NC(COCC(C)C)c2ccco2)cn1 (stereo not drawn) | -19.6
94 | Cc1cccc(C2(CNC(=O)CCN3C(=O)CCC3=O)CCCC2)c1 | -7.59
95 | Cc1cc(C2CCCN(CCCNS(C)(=O)=O)C2)n[nH]1 (stereo not drawn) | -5.2
96 | c1ccc(Cn2cncn2)c(CNCC2CNc3ccnn3C2)c1 (stereo not drawn) | -3.61
97 | Cc1cc(C)n(C2CCCN(C(=O)c3c(C)c(C)n[nH]c3=O)C2)n1 (stereo not drawn) | 3.18
98 | CCn1cnnc1CNC(=O)N(C)Cc1ccc(F)c(F)c1 | -11.4
99 | Cc1ccccc1CN1CCCN(C2CCOC2=O)CC1 (stereo not drawn) | -3.09
100 | COc1ccccc1CNC(=O)N1CCCC(NS(C)(=O)=O)C1 (stereo not drawn) | 5.05
101 | Cc1ccc(-c2nc(CN3CCn4c(nnc4C4CC4)C3)cs2)o1 | -0.215
102 | CC1CCN(c2cncc(CCC3CCCN3)n2)CC1 (stereo not drawn) | 4.52
103 | O=C1CCC2(CCC(NC(=O)NCc3cccnc3)CC2)N1 (stereo not drawn) | -5.25
104 | COc1nc2cc(C)ccc2cc1CN(C)Cc1cc(C)[nH]n1 | 4.3
105 | CN(C)CC1COCCN1C(=O)C1(c2cccs2)CCCC1 (stereo not drawn) | -9.52
106 | CC(C)OCc1nn(C)c2c1CN(Cc1cccs1)CC2 | -99.5
107 | CN(C)CCOCc1nnc2n1CCN(CC1CC1)CC2 | -4.87
108 | CCOCC1CN(C(=O)c2cc(C)oc2C)Cc2c1cnn2C (stereo not drawn) | 9.64
109 | NC(=O)C1CNCCN1C(=O)COc1ccccc1 (stereo not drawn) | 1.6
110 | Cc1nc(CN2CC3(CCN(c4cnccn4)C3)CC2=O)cs1 (stereo not drawn) | 1.36
111 | CCN1CC[C@@]2(C(=O)Nc3ccccc3)CCN(S(C)(=O)=O)CC[C@@H]12 | 7.14
112 | COC[C@]12COC[C@H]1CN(Cc1ccc3c(c1)OCO3)C2 | -108
113 | CCO[C@@H]1CC[C@H]2[C@H]1OCCN2Cc1ccoc1 | -96.9
